The structures appear in SMILES notation. Values after ≈ are worked out from the molar mass of the structure shown. Bounds are passed on as bounds.

What all share (format): functional
The subject of test [1] is Mycobacterium tuberculosis. The test is described as follows: Antibacterial activity against Mycobacterium tuberculosis H37Rv after 5 days by microplate Alamar Blue assay. Particulars: 120 h. In outline: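 M. tuberculosis H37Rv grown in 7H9; final inoculum 2 × 10^6 cfu/mL. Samples from 20 mg/mL DMSO stocks, 2-fold diluted in 7H9 without Tween 80, tested in triplicate at 37 °C. From day 5, Alamar Blue plus 5% Tween 80 went to a control well; whole plate dosed once bacteria-only well turned pink. Read visually 24 h later; MIC = lowest concentration preventing colour change.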

In test [2] the test system is Pseudomonas aeruginosa. The test is described as follows: Antibacterial activity against Pseudomonas aeruginosa 11 after 24 hrs by microdilution test. Particulars: Pseudomonas aeruginosa, 11, 24 h. In outline: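 CLSI broth microdilution; P. aeruginosa 11 grown in Mueller-Hinton broth, final inoculum 10^6 cells/mL. Samples from 20 mg/mL DMSO stocks, serially diluted, run in triplicate; sansanmycin A as positive control. Incubated 37 °C for 24 h, growth read by eye; MIC = lowest concentration completely inhibiting growth.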
(Dilution methods test growth across graded concentrations, often in twofold steps.)

Test [3] concerns Mycobacterium tuberculosis. The test is described as follows: Ratio of sansanmycin A MIC to compound MIC for Mycobacterium tuberculosis H37Rv after 5 days by microplate Alamar Blue assay. For orientation: Alamar Blue is a resazurin reagent that responds to reducing activity.

Broadly, the MIC is the lowest concentration found to suppress growth. A higher MIC goes with a need for much substance. As for `C[C@@H]([C@H](NC(=O)[C@H](CC[S+](C)[O-])NC(=O)N[C@@H](Cc1c[nH]c2ccccc12)C(=O)O)C(=O)N/C=C1/C[C@@H](O)[C@H](n2ccc(=O)[nH]c2=O)O1)N(C)C(=O)[C@@H](N)Cc1cccc(O)c1` (stereo partly drawn), the minimum inhibitory concentration (MIC) is > 32 µg/mL in test [1] and 16 µg/mL (≈ 18.2 µM) in test [2].
In the same order, the values of `CSCC[C@H](NC(=O)N[C@@H](Cc1c[nH]c2ccccc12)C(=O)O)C(=O)N[C@H](C(=O)N/C=C1/C[C@@H](O)[C@H](n2ccc(=O)[nH]c2=O)O1)[C@H](C)N(C)C(=O)C1Cc2cccc(O)c2CN1` (stereo partly drawn) are > 32 µg/mL and > 64 µg/mL.
As to `CSCC[C@H](NC(=O)N[C@@H](Cc1c[nH]c2ccccc12)C(=O)O)C(=O)N[C@H](C(=O)N/C=C1/C[C@@H](O)[C@H](n2ccc(=O)[nH]c2=O)O1)[C@H](C)N(C)C(=O)C1Cc2cc(O)ccc2CN1` (stereo partly drawn), the MIC in test [1] is 8 µg/mL (≈ 9.13 µM); in test [2], > 64 µg/mL.
In the same order, the values of `C[C@@H]([C@H](NC(=O)[C@H](Cc1ccccc1)NC(=O)N[C@@H](Cc1c[nH]c2ccccc12)C(=O)O)C(=O)N/C=C1/C[C@@H](O)[C@H](n2ccc(=O)[nH]c2=O)O1)N(C)C(=O)C1Cc2cccc(O)c2CN1` (stereo partly drawn) are 16 µg/mL (≈ 17.9 µM) and 32 µg/mL (≈ 35.9 µM).
Regarding `C[C@@H]([C@H](NC(=O)[C@H](Cc1ccccc1)NC(=O)N[C@@H](Cc1c[nH]c2ccccc12)C(=O)O)C(=O)N/C=C1/C[C@@H](O)[C@H](n2ccc(=O)[nH]c2=O)O1)N(C)C(=O)C1Cc2cc(O)ccc2CN1` (stereo partly drawn), the minimal inhibitory concentration (MIC) came to 2 µg/mL (≈ 2.24 µM) in test [1] and 8 µg/mL (≈ 8.97 µM) in test [2]. In test [3], the Ratio turned out to be 8.
For `CSCC[C@H](NC(=O)N[C@@H](Cc1ccc(O)cc1)C(=O)O)C(=O)N[C@H](C(=O)N/C=C1/C[C@@H](O)[C@H](n2ccc(=O)[nH]c2=O)O1)[C@H](C)N(C)C(=O)C1Cc2cccc(O)c2CN1` (stereo partly drawn), the MIC in test [1] was > 32 µg/mL; in test [2] it was > 64 µg/mL.
In the same order, the values of `CSCC[C@H](NC(=O)N[C@@H](Cc1ccc(O)cc1)C(=O)O)C(=O)N[C@H](C(=O)N/C=C1/C[C@@H](O)[C@H](n2ccc(=O)[nH]c2=O)O1)[C@H](C)N(C)C(=O)C1Cc2cc(O)ccc2CN1` (stereo partly drawn) are 16 µg/mL (≈ 18.8 µM) and > 64 µg/mL.
The matching figures for `C[C@@H]([C@H](NC(=O)[C@H](Cc1ccccc1)NC(=O)N[C@@H](Cc1c[nH]c2ccccc12)C(=O)O)C(=O)N/C=C1/C[C@@H](O)[C@H](n2ccc(=O)[nH]c2=O)O1)N(C)C(=O)[C@@H](N)Cc1cccc(O)c1`: 8 µg/mL (≈ 9.09 µM) and 32 µg/mL (≈ 36.4 µM).
The matching figures for `CSCC[C@H](NC(=O)N[C@@H](Cc1ccc(O)cc1)C(=O)O)C(=O)N[C@H](C(=O)N/C=C1/C[C@@H](O)[C@H](n2ccc(=O)[nH]c2=O)O1)[C@H](C)N(C)C(=O)[C@@H](N)Cc1cccc(O)c1`: 8 µg/mL (≈ 9.51 µM) and 8 µg/mL (≈ 9.51 µM).
For the compound `NNC(=O)c1ccncc1` [ISONIAZID], the MIC in test [1] was found to be 0.05 µg/mL (≈ 0.365 µM).
The same measure, in the same setting: the result for `CO[C@H]1/C=C/O[C@@]2(C)Oc3c(C)c(O)c4c(O)c(c(/C=N/N5CCN(C)CC5)c(O)c4c3C2=O)NC(=O)/C(C)=C\C=C\[C@H](C)[C@H](O)[C@@H](C)[C@@H](O)[C@@H](C)[C@H](OC(C)=O)[C@@H]1C` [RIFAMPIN] reads 0.12 µg/mL (≈ 0.146 µM).
For `CSCCC(NC(=O)NC(Cc1c[nH]c2ccccc12)C(=O)O)C(=O)NC(C(=O)N/C=C1\C[C@@H](O)[C@H](n2ccc(=O)[nH]c2=O)O1)C(C)N(C)C(=O)C(N)Cc1cccc(O)c1` (stereo partly drawn) [SANSANMYCIN A], the MIC amounted to 16 µg/mL (≈ 18.5 µM) in test [1] and 4 µg/mL (≈ 4.63 µM) in test [2].

The values above are taken from ChEMBL document CHEMBL3351273, “NRPS substrate promiscuity leads to more potent antitubercular sansanmycin analogues” (2014).
